Measurements as given in ChEMBL document CHEMBL3745596, “Chlorophenoxy aminoalkyl derivatives as histamine H(3)R ligands and antiseizure agents” (Bioorg Med Chem, 2016).
pIC50, pKi: −log10 of the molar value. Activity calls are given as the source filed them.

Assays:
Mus musculus [1] = experiment: Anticonvulsant activity in ip dosed CF1 albino mouse assessed as protection against subcutaneous pentetrazole-induced seizure after 0.25 hrs; type: functional
In short: (§1)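 Male CF-1 mice, ip in 0.5% methylcellulose; pentetrazole at CD97 (85 mg/kg) injected subcutaneously in a loose fold of neck skin. Observed 30 min; absence of even a threshold seizure (single clonic spasm lasting at least 5 s) counted as protection. Scored protected/tested, or ED50.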

Histamine H3 receptor = Histamine H3 receptor (Homo sapiens, UniProt Q9Y5N1); experiment: Displacement of [3H]-Nalpha-methylhistamine from human recombinant histamine H3 receptor expressed in HEK293 cells after 90 mins; type: cell-based
Mus musculus [2] = experiment: Anticonvulsant activity in CF1 albino mouse assessed as protection against maximal electroshock-induced seizure at 100 mg/kg, ip after 4 hrs; type: functional, organism-based
In short: (§2)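 Male CF-1 mice dosed ip as suspension in 0.5% methylcellulose. Corneal electrodes deliver 60 Hz alternating current, 50 mA for […], after a drop of 0.5% tetracaine HCl in 0.9% NaCl per eye. Protection means abolition of hindlimb tonic extension; scored as protected/tested, or ED50 with 95% confidence interval.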

Mus musculus [3] = experiment: Neurotoxicity in CF1 albino mouse at 30 mg/kg, ip after 0.5 hrs by rotarod test; type: toxicity, organism-based; settings: in vivo
In short: (§3)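 Rotarod neurotoxicity in male albino CF-1 mice dosed ip with compound suspended in 0.5% methylcellulose. Animal placed on a 1 inch diameter knurled plastic rod rotating at 6 rpm. Neurotoxicity scored when the animal falls off three times within 1 min. Readout is number of animals toxic/number tested at the stated time after dosing. TD50 with 95% confidence interval from the quantitative study.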

Mus musculus [4] = experiment: Anticonvulsant activity in CF1 albino mouse assessed as protection against maximal electroshock-induced seizure at 100 mg/kg, ip after 0.5 hrs; type: functional, organism-based; in short: as §2
Mus musculus [5] = experiment: Anticonvulsant activity in CF1 albino mouse assessed as protection against subcutaneous pentetrazole-induced seizure at 100 mg/kg, ip after 4 hrs; type: functional, organism-based; in short: as §1
Mus musculus [6] = experiment: Neurotoxicity in CF1 albino mouse at 100 mg/kg, ip after 4 hrs by rotarod test; type: toxicity, organism-based; settings: in vivo; in short: as §3
Mus musculus [7] = experiment: Anticonvulsant activity in CF1 albino mouse assessed as protection against maximal electroshock-induced seizure at 30 mg/kg, ip after 4 hrs; type: functional, organism-based; in short: as §2
Mus musculus [8] = experiment: Anticonvulsant activity in CF1 albino mouse assessed as protection against subcutaneous pentetrazole-induced seizure at 30 mg/kg, ip after 0.5 hrs; type: functional, organism-based; in short: as §1
Mus musculus [9] = experiment: Neurotoxicity in CF1 albino mouse at 300 mg/kg, ip after 4 hrs by rotarod test; type: toxicity, organism-based; settings: in vivo; in short: as §3
Mus musculus [10] = experiment: Anticonvulsant activity in CF1 albino mouse assessed as protection against subcutaneous pentetrazole-induced seizure at 30 mg/kg, ip after 4 hrs; type: functional, organism-based; in short: as §1
Mus musculus [11] = experiment: Anticonvulsant activity in CF1 albino mouse assessed as protection against maximal electroshock-induced seizure at 30 mg/kg, ip after 0.5 hrs; type: functional, organism-based; in short: as §2
Mus musculus [12] = experiment: Neurotoxicity in CF1 albino mouse at 30 mg/kg, ip after 4 hrs by rotarod test; type: toxicity, organism-based; settings: in vivo; in short: as §3
Mus musculus [13] = experiment: Neurotoxicity in CF1 albino mouse assessed as death at 300 mg/kg, ip after 0.5 hrs by rotarod test; type: toxicity, organism-based; settings: in vivo
In short: (§4)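 Male albino CF-1 mice dosed ip with compound suspended in 0.5% methylcellulose, then placed on a 1-inch knurled plastic rod turning at 6 rpm. A fall three times within 1 min counted as neurotoxicity. Observations were made at 0.5 h and 4 h after dosing. Result given as animals showing toxicity per animals tested, with the kind of toxicity recorded.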

Mus musculus [14] = experiment: Neurotoxicity in CF1 albino mouse at 50 mg/kg, ip after 1 hr by rotarod test; type: toxicity, organism-based; settings: in vivo; in short: as §3
Rattus norvegicus = experiment: Anticonvulsant activity in Sprague-Dawley rat assessed as protection against maximal electroshock-induced seizure at 30 mg/kg, po; type: functional
Mus musculus [15] = experiment: Neurotoxicity in CF1 albino mouse at 10 mg/kg, ip after 0.5 hrs by rotarod test; type: toxicity, organism-based; settings: in vivo
In short: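 Rotarod neurotoxicity in male CF-1 mice dosed ip as 0.5% methylcellulose suspension: mouse placed on 1 inch knurled rod rotating at 6 rpm; toxicity when the animal falls off three times within 1 min, with other signs noted. Scored as toxic/tested at 0.5 h and 4 h.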

Mus musculus [16] = experiment: Anticonvulsant activity in CF1 albino mouse assessed as protection against maximal electroshock-induced seizure at 3 mg/kg, ip after 0.5 hrs; type: functional, organism-based; in short: as §2
Mus musculus [17] = experiment: Neurotoxicity in CF1 albino mouse at 3 mg/kg, ip after 0.5 hrs by rotarod test; type: toxicity, organism-based; settings: in vivo; in short: as §3
Mus musculus [18] = experiment: Neurotoxicity in CF1 albino mouse at 50 mg/kg, ip after 2 hrs by rotarod test; type: toxicity, organism-based; settings: in vivo; in short: as §3
Mus musculus [19] = experiment: Neurotoxicity in CF1 albino mouse at 50 mg/kg, ip after 4 hrs by rotarod test; type: toxicity, organism-based; settings: in vivo; in short: as §3
Mus musculus [20] = experiment: Anticonvulsant activity in CF1 albino mouse assessed as protection against 6 Hz-psychomotor-induced seizure at 50 mg/kg, ip after 0.25 hrs; type: functional, organism-based
In short: (§5)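 Male CF-1 mice, ip suspension in 0.5% methylcellulose. Corneal stimulation 0.2 ms monopolar rectangular pulses at 6 Hz, 32 mA for 3 s via constant-current device; mice without minimal clonic phase seizure counted protected. Groups of four; read at 0.25, 0.5, 1, 2, 4 h; result as protected/tested.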

Mus musculus [21] = experiment: Anticonvulsant activity in CF1 albino mouse assessed as protection against maximal electroshock-induced seizure at 10 mg/kg, ip after 0.5 hrs; type: functional, organism-based; in short: as §2
Mus musculus [22] = experiment: Protective index, ratio of TD50 for ip dosed CF1 albino mouse to ED50 for ip dosed CF1 albino mouse assessed as protection against maximal electroshock-induced seizure after 0.25 hrs; type: functional
Mus musculus [23] = experiment: Anticonvulsant activity in ip dosed CF1 albino mouse assessed as protection against maximal electroshock-induced seizure after 0.25 hrs; type: functional; in short: as §2
Mus musculus [24] = experiment: Anticonvulsant activity in CF1 albino mouse assessed as protection against 6 Hz-psychomotor-induced seizure at 50 mg/kg, ip after 1 hr; type: functional, organism-based; in short: as §5
Mus musculus [25] = experiment: Neurotoxicity in CF1 albino mouse assessed as unable to grasp rotarod and death at 100 mg/kg, ip after 0.5 hrs by rotarod test; type: toxicity, organism-based; settings: in vivo; in short: as §4
Mus musculus [26] = experiment: Anticonvulsant activity in CF1 albino mouse assessed as protection against 6 Hz-psychomotor-induced seizure at 50 mg/kg, ip after 4 hrs; type: functional, organism-based; in short: as §5
Mus musculus [27] = experiment: Anticonvulsant activity in CF1 albino mouse assessed as protection against 6 Hz-psychomotor-induced seizure at 50 mg/kg, ip after 2 hrs; type: functional, organism-based; in short: as §5
Mus musculus [28] = experiment: Anticonvulsant activity in CF1 albino mouse assessed as protection against 6 Hz-psychomotor-induced seizure at 50 mg/kg, ip after 0.5 hrs; type: functional, organism-based; in short: as §5
Mus musculus [29] = experiment: Anticonvulsant activity in CF1 albino mouse assessed as protection against subcutaneous pentetrazole-induced seizure at 100 mg/kg, ip after 0.5 hrs; type: functional, organism-based; in short: as §1
Mus musculus [30] = experiment: Anticonvulsant activity in CF1 albino mouse assessed as protection against 6 Hz-psychomotor-induced seizure at 30 mg/kg, ip after 0.25 to 4 hrs; type: functional, organism-based; in short: as §5
Mus musculus [31] = experiment: Neurotoxicity in CF1 albino mouse at 30 mg/kg, ip after 0.25 to 4 hrs by rotarod test; type: toxicity, organism-based; settings: in vivo; in short: as §3
Mus musculus [32] = experiment: Neurotoxicity in CF1 albino mouse at 50 mg/kg, ip after 0.25 hrs by rotarod test; type: toxicity, organism-based; settings: in vivo; in short: as §3
[33] = Antiproliferative activity against human IMR32 cells assessed as cell viability after 48 hrs by formazan EZ4U dye based assay; settings: IMR-32, 48 h
In short: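 HEK-293 (1.5 × 10⁴/well) or IMR-32 (2 × 10⁴/well) cells in DMEM with 10% FBS, 37 °C, 5% CO₂, grown 24 h to about 60% confluence; compounds 0.01–250 µM final, DMSO at most 1%, 48 h.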

Chain of Histamine H3 receptor (Q9Y5N1 whole entry): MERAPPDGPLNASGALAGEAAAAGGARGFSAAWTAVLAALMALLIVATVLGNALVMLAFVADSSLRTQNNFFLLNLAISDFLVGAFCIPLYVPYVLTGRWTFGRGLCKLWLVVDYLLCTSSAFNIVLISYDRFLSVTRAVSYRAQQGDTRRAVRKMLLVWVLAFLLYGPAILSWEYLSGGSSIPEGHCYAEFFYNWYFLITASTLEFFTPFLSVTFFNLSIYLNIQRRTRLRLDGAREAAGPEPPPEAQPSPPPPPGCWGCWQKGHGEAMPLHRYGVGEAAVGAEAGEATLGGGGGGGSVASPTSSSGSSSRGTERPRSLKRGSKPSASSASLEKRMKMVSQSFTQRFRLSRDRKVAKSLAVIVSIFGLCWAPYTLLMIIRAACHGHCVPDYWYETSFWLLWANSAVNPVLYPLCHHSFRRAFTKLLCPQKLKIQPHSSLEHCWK

SMILES	pKi (Histamine H3 receptor)	Activity (Mus musculus [2])	Activity (Mus musculus [3])	Activity (Mus musculus [4])	Activity (Mus musculus [5])	Activity (Mus musculus [6])	Activity (Mus musculus [7])	Activity (Mus musculus [8])	Activity (Mus musculus [9])	Activity (Mus musculus [10])	Activity (Mus musculus [11])	Activity (Mus musculus [12])	Activity (Mus musculus [13])	Activity (Rattus norvegicus)	Activity (Mus musculus [15])	Activity (Mus musculus [16])	Activity (Mus musculus [17])	Activity (Mus musculus [21])	Activity (Mus musculus [25])	Activity (Mus musculus [29])	also measured
CCCC(CCC)C(=O)O [VALPROIC ACID]	–	–	–	–	–	–	–	–	–	–	–	–	–	–	–	–	–	–	–	–	ED50 (Mus musculus [1]): 220 mg/kg
Clc1cccc(OCCCCCCCN2CCCCCC2)c1.O=C(O)C(=O)O	< 3.82	inactive	Non-toxic	Active	inactive	Non-toxic	inactive	inactive	Non-toxic	inactive	inactive	Non-toxic	–	–	–	–	–	–	–	–	–
CC1CCN(CCCCCCOc2cccc(Cl)c2)CC1.O=C(O)C(=O)O	6.39	Active	Non-toxic	Active	–	Non-toxic	inactive	inactive	Non-toxic	inactive	Active	Non-toxic	Toxic	25%	Non-toxic	inactive	Non-toxic	inactive	–	–	Activity (Mus musculus [14]): Non-toxic; Activity (Mus musculus [18]): Non-toxic; Activity (Mus musculus [19]): Non-toxic; Activity (Mus musculus [20]): Active
Nc1nnc(-c2cccc(Cl)c2Cl)c(N)n1 [LAMOTRIGINE]	–	–	–	–	–	–	–	–	–	–	–	–	–	–	–	–	–	–	–	–	ED50 (Mus musculus [1]): > 40 mg/kg; Ratio TD50/ED50 (Mus musculus [22]): 4; ED50 (Mus musculus [23]): 7.47 mg/kg
Clc1cccc(OCCCCCCN2CCCCC2)c1.O=C(O)C(=O)O	6.59	Active	Non-toxic	Active	inactive	Non-toxic	inactive	inactive	Non-toxic	inactive	Active	Non-toxic	Toxic	25%	Non-toxic	inactive	Non-toxic	inactive	Toxic	inactive	Activity (Mus musculus [14]): Non-toxic; Activity (Mus musculus [24]): inactive; Activity (Mus musculus [18]): Non-toxic; Activity (Mus musculus [26]): inactive; Activity (Mus musculus [27]): inactive; Activity (Mus musculus [28]): inactive; Activity (Mus musculus [19]): Non-toxic
Clc1cccc(OCCCCCCN2CCCCCC2)c1.O=C(O)C(=O)O	6.53	–	–	Active	–	Non-toxic	inactive	inactive	Non-toxic	inactive	Active	Non-toxic	Toxic	–	Non-toxic	inactive	Non-toxic	inactive	Toxic	inactive	Activity (Mus musculus [30]): inactive; Activity (Mus musculus [24]): inactive; Activity (Mus musculus [31]): Non-toxic; Activity (Mus musculus [26]): inactive; Activity (Mus musculus [27]): inactive; Activity (Mus musculus [28]): inactive; Activity (Mus musculus [20]): inactive
CC1CCCN(CCCCCCCOc2cccc(Cl)c2)C1.O=C(O)C(=O)O (configuration not stated)	6.33	Active	Non-toxic	Active	inactive	Non-toxic	inactive	inactive	Non-toxic	inactive	inactive	Non-toxic	Toxic	–	–	–	–	–	Toxic	inactive	–
CCC1(c2ccccc2)C(=O)NC(=O)NC1=O [PHENOBARBITAL]	–	–	–	–	–	–	–	–	–	–	–	–	–	–	–	–	–	–	–	–	ED50 (Mus musculus [1]): 13.2 mg/kg; ED50 (Mus musculus [23]): 21.8 mg/kg
Clc1ccc(OCCCCCCCN2CCCCCC2)cc1.O=C(O)C(=O)O	6.69	Active	Non-toxic	Active	–	Non-toxic	inactive	inactive	Non-toxic	inactive	Active	Non-toxic	–	25%	Non-toxic	inactive	Non-toxic	inactive	Toxic	–	Activity (Mus musculus [32]): Non-toxic; Activity (Mus musculus [18]): Non-toxic; Activity (Mus musculus [26]): inactive; Activity (Mus musculus [27]): inactive; Activity (Mus musculus [19]): Non-toxic; Activity (Mus musculus [20]): inactive
Clc1ccc(OCCCCCN2CCCCC2)cc1.O=C(O)C(=O)O	6.37	–	Non-toxic	Active	inactive	Non-toxic	inactive	inactive	Non-toxic	inactive	Active	Non-toxic	Toxic	inactive	Non-toxic	inactive	Non-toxic	inactive	Toxic	inactive	–
COc1cccc2c1C(=O)c1c(O)c3c(c(O)c1C2=O)C[C@@](O)(C(=O)CO)C[C@@H]3O[C@H]1C[C@H](N)[C@H](O)[C@H](C)O1 [DOXORUBICIN]	–	–	–	–	–	–	–	–	–	–	–	–	–	–	–	–	–	–	–	–	pIC50 [33]: 8.29
